Assay outcomes from PubChem BioAssay.
Sampled rows, rich in hits. Any-hit rate of the full collection: about 2.6%.
SENP8 block-1 – inhibitors of human SENP8 protease. hit rate 1.2% among 330,000. AID 2540. Q96LD8. inhibition, % at 10 µM. purified SENP8, Z-RLRGG-aminoluciferin cleavage, luminescence; in the data active = inhibition above about 50%
SENP7 inh – SENP7 protease inhibition | Q9BQF6 | recombinant SENP7, Z-RLRGG-aminoluciferin luminescence, 40 min | inhibition, % at 5 µM | hit rate 1.5% among 330,000 | AID 434973;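 active = inhibition above about 50% at the single test dose, limit read from the data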;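 note: plate controls were DMSO with enzyme for no effect and no enzyme buffer wells for full effect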
SENP8 block-2 – blocks human SENP8 cleavage of Nedd8 substrate. hit rate 0.64% among 360,000. AID 602440. recombinant SENP8, Nedd8 substrate fluorescence. inhibition, % at 20 µM. Q96LD8; in the data active = inhibition mostly above about 40%, no sharp cut-off; inactive = mostly below about 27%
Platelet DG rel – platelet dense granule release activity. AID 1663. hit rate 0.22% among 300,000. inhibition, %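 (compounds screened at 7.5 µM in platelet-rich plasma)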. human platelet-rich plasma, SFLLRN dense granule ATP release, luminescence;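 active = mean replicate score, as percent of positive control, at or above 50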
SENP1 FRET inh – blocks the human SENP1 SUMO protease catalytic domain | recombinant SENP1 catalytic domain, CyPet-SUMO1-YPet FRET cleavage | inhibition, % at 10 µM | hit rate 0.21% among 360,000 | AID 624204;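 active = inhibition at least 30% at 10 µM, raw YFP signal under a set limit, fluorescence ratio 0.5 to 1.5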;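 note: 0% = enzyme with DMSO and 100% = no enzyme wells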
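Test system: recombinant human SENP1 catalytic domain, His6-tagged / Medium: pH 8 Tris buffer with EDTA, NaCl, BME, BSA, NP40, catalase / Also added: SUMO1 FRET substrate flanked by Cypet and Ypet, 25 nM / Times: 50 min reaction at room temperature / Signal: FRET, CFP and YFP emission / Control set: no-enzyme low control and enzyme-plus-DMSO high control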
SENP6 inh – blocks the human protease SENP6; Q9GZR1; Recombinant SENP6 catalytic domain, aminoluciferin luminescence; inhibition, % at 10 µM; hit rate 1.8% among 330,000; AID 2599;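 active = inhibition above about 50% at the single tested dose, limit read from the data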;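 note: plate controls were DMSO wells with enzyme for no effect and DMSO wells lacking enzyme for full effect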
Target sequence (Q9GZR1 628-1112 limits assumed): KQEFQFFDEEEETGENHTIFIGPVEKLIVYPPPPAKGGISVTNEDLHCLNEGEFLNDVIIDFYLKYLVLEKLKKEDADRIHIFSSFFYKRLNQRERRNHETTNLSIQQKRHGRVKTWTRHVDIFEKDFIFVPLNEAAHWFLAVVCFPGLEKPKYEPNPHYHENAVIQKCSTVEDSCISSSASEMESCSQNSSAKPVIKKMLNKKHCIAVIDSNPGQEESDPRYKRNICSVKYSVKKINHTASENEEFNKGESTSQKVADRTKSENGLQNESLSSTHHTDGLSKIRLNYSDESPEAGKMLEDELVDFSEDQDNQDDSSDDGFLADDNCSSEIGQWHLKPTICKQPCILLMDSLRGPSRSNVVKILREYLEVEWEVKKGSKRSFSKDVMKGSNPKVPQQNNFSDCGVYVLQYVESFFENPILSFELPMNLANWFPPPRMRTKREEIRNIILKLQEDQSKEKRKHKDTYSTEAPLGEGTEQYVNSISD
SENP8 conf – human SENP8 inhibition, confirmed. shares compounds with SENP7 inh. Recombinant SENP8, Z-RLRGG-aminoluciferin luminescence, 60 min. inhibition, % at 12.5 µM. hit rate 40% among 6,200;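 active = mean inhibition across replicates above about 50%, limit read from the data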
SENP6 conf – confirmation of human SENP6 protease inhibitors. shares compounds with SENP7 inh. recombinant SENP6, Z-RLRGG-aminoluciferin luminescence. inhibition, % at 12.5 µM. hit rate 58% among 6,200
SENP7 confirm – confirmation of human SENP7 protease inhibitors | shares compounds with SENP7 inh | recombinant SENP7, Z-RLRGG-aminoluciferin luminescence, 40 min | inhibition, % at 12.5 µM | hit rate 69% among 6,200 | AID 488917
Casp3 select – selectivity test for SENP inhibitors: human caspase-3 inhibition; purified caspase-3, Z-DEVD-aminoluciferin luminescence, 60 min; inhibition, % at 12.5 µM; AID 488918; shares compounds with SENP7 inh; hit rate 60% among 6,200;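 active = mean inhibition above about 50%, limit read from the data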;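 note: plate controls were enzyme with DMSO for no effect and wells without caspase-3 for full effect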
Luc interf – luminescence interference (SENP counter-screen) | Pre-incubated SENP8/Z-RLRGG-aminoluciferin, luciferase luminescence interference | hit rate 39% among 6,200 | inhibition, % at 12.5 µM | AID 488919 | shares compounds with SENP7 inh;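 active = mean inhibition above about 50% when retested at one dose, limit read from the data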;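 note: plate controls were DMSO wells with completed reaction for no effect and substrate without enzyme for full effect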
* marks the source's active call; other numbers are inactive results; i = inactive; · = no result given.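 Rule for the calls, unless noted: active = mean inhibition above about 50% in the one-dose retest (limit read from the data); inactive = the rest.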

SMILES	SENP8 block-1	SENP7 inh	SENP8 block-2	Platelet DG rel	SENP1 FRET inh	SENP6 inh	SENP8 conf	SENP6 conf	SENP7 confirm	Casp3 select	Luc interf
O=C(O)c1cccc(-c2nc3ccccc3[nH]2)c1	94*	99*	-51	9	1	94*	96*	97*	100*	89*	96*
O=C(Nc1nnc([C@H]2C[C@H](O)[C@@H](CO)O2)s1)C(c1ccccc1)c1ccccc1	·	·	-11	·	1	·	·	·	·	·	·
COc1cccc(/C=N/Nc2c(Cl)cncc2Cl)c1O	66*	62*	15	8	4	76*	74*	71*	90*	65*	72*
Cc1ccc(C)c(NC(=O)c2cc3ccccn3n2)c1	27	33	4	5	3	56*	35	36	74*	72*	60*
C=CCOc1ccc(Br)cc1/C=C1\NC(=S)N(C(C)=O)C1=O	5	-3	-193	-4	-20	-2	·	·	·	·	·
O=C(Nc1ccccc1C(=O)O)c1ccc(NC(=O)C2CC2)cc1	61*	50	-3	3	0	67*	76*	75*	94*	88*	83*
CN(CC(=O)Nc1ccc(F)cc1)C(=O)C1CC(=O)N(Cc2ccccc2)C1 (stereo unspecified)	-14	-12	3	2	0	-13	·	·	·	·	·
O=C1OC(Nc2ccc3ncccc3c2)c2ccccc21 (stereo unspecified)	39	-16	-210	-13	1	72*	4	1	1	2	0
CCN(CC)c1ccc(C(=O)OCC(=O)Nc2sccc2C#N)cc1	21	6	-10	5	-1	69*	38	42	70*	21	37
COC(=O)C1=C(C)NC(C)=C(C(=O)OC)C1c1ccc2ccccc2n1	-9	-5	-484	-4	-24	-8	·	·	·	·	·
COC(=O)c1sccc1N/N=C/c1cccc(Oc2ccccc2)c1	95*	97*	-99	10	0	63*	30	53*	34	94*	9
O=C(Cc1ccc([N+](=O)[O-])cc1)Nc1cccc(C(=O)N2CCCCC2)c1	-1	6	9	·	6	-9	·	·	·	·	·
O=C(COC(=O)c1ccc(=O)[nH]c1)Nc1cccc(S(=O)(=O)N2CCOCC2)c1	-2	10	31	-6	0	4	·	·	·	·	·
Cc1ccc2nc(-c3ccc(O)c(O)c3)cn2c1	42	57*	-444	10	2	72*	69*	67*	90*	84*	72*
CCC(=O)Nc1ccc(NC(=O)c2cc3ccccc3o2)c(OC)c1	-6	4	-12	-3	-1	22	·	·	·	·	·
O=C(O)c1ccc(COc2ccc3c4c(c(=O)oc3c2)CCC4)o1	91*	93*	-193	-2	-2	82*	94*	95*	100*	65*	94*
O=C(C[n+]1cccc(CNC(=O)c2ccc(OC(F)F)cc2)c1)Nc1cccc(C(F)(F)F)c1	1	1	17	-11	-1	-1	·	·	·	·	·
COc1ccccc1NC1=C(N2CCCCC2)C(=O)c2ccccc2C1=O	73*	47	88*	-2	-80	74*	43	91*	72*	97*	-4
COc1ccc(NC(=O)C/C(C)=N/NC(=O)c2ccccn2)c(OC)c1	-12	6	20	11	2	-5	·	·	·	·	·
C[C@H](CO)N1C[C@H](C)[C@@H](CN(C)S(=O)(=O)c2cccs2)Oc2ccc(NS(=O)(=O)c3ccc(F)cc3)cc2C1=O	-13	-5	14	·	1	-11	·	·	·	·	·
O=C1C(Sc2ccccc2)=C[C@@]2(O)CC[C@@H](O)[C@]1(Sc1ccccc1)[C@H]2O	·	·	11	·	-1	·	·	·	·	·	·
CCN(CC)C(=O)COc1ccc2c3c(c(=O)oc2c1C)CCCC3	0	-5	-399	3	-14	-28	·	·	·	·	·
Cc1cccc(NC(=O)c2ccc3ccccc3n2)c1C	65*	77*	20	-2	1	88*	13	84*	97*	72*	58*
CC(=O)Oc1oc(-c2ccccc2)nc1C=Nc1ccccc1	2	-6	13	0	-2	3	·	·	·	·	·
Nc1c(C(=O)NCc2ccco2)c2nc3ccccc3nc2n1CCc1ccccc1F	40	34	-300	2	-27	51*	2	6	-9	2	-2
SMILES	SENP8 block-1	SENP7 inh	SENP8 block-2	Platelet DG rel	SENP1 FRET inh	SENP6 inh	SENP8 conf	SENP6 conf	SENP7 confirm	Casp3 select	Luc interf
O=C(Nc1nc(=O)c2ccccc2s1)c1ccccc1	43	41	19	1	-1	60*	20	53*	17	27	11
O=C(Nc1nc2ccccc2s1)c1ccc(OCC2CCCO2)cc1 (stereo unspecified)	53*	77*	-155	3	0	71*	42	73*	93*	62*	46
COc1ccc(-c2ccc3ccccc3n2)cc1	93*	99*	-417	4	2	94*	92*	97*	101*	95*	74*
Cn1c(CSc2nc3ccccc3s2)nnc1SCC(=O)NCCN1CCOCC1	-3	76*	10	0	-1	3	10	8	5	1	4
CCc1ccc(OCC(=O)N/N=C2\CC(=O)c3ccccc32)cc1	24	17	41*	1	14	53*	28	66*	16	18	4
CC1(C(=O)NS(=O)(=O)c2ccc(Cl)cc2)CCN1C(=O)c1ccccc1 (stereo unspecified)	·	·	12	·	-1	·	·	·	·	·	·
Cn1c(O)c(N=NC(=O)c2ccccc2O)c2ccccc21	-13	23	17	2	0	7	·	·	·	·	·
CCc1ccc(C(=O)COC(=O)c2cccnc2Cl)cc1	88*	94*	-4	3	0	93*	90*	90*	100*	93*	88*
COc1cc2sc3cc(NCC[C@@H]4CCCN4C)ccc3c(=O)c2cc1OC	50*	53*	i	·	-26	57*	9	9	13	30	37
CC1(C)Cc2c(c(-c3ccco3)nc3sc4c(NCCN5CCOCC5)ncnc4c23)CO1	-2	5	-359	4	-3	-1	·	·	·	·	·
Clc1ccccc1OCc1nnc2n1CCCCC2	-7	2	21	0	0	3	·	·	·	·	·
